The record followed here is ChEMBL document CHEMBL4138310 (J Med Chem, 2018).

Where only a bound is given, the exact number is not on record here.

For series [1], the target named is Protease (Human immunodeficiency virus 1) (UniProt Q9YQ12). The series can be described thus: Inhibition of recombinant HIV1 protease at 1 nM using H-Lys-Ala-Arg-Val-Tyr-Phe(p-NO2)-Glu-Ala-Nle-NH2 as substrate preincubated for 5 mins followed by substrate addition measured after 3 hrs by fluorescence-based assay. The essentials: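 Recombinant HIV-1 protease (40 ng/mL stock in pH 5.0 acetate/EDTA/NaCl/2-mercaptoethanol/NP-40/glycerol) mixed with inhibitor (10 nM solution in DMSO) in 200 mM MES-NaOH pH 5.5 with 2 mM DTT, 2 mM EDTA and 1 M NaCl. Preincubated 5 min at 37 °C, then 1.0 mM substrate solution added and incubated 3 h at 37 °C. Stopped with 1 N HCl. The Lys-Ala-Arg-Val-Tyr-OH product was quantified by RP-HPLC with fluorescence (Ex 275, Em 305 nm). Single determination.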

Series [2] relates to Human immunodeficiency virus 1. The series is described as follows: Antiviral activity against wild-type HIV1 3B infected in human MT4 cells assessed as inhibition of virus-induced cytopathic effect after 5 days in absence of human serum by MTT assay. In kind it is functional, organism-based. The conditions noted are these: Human immunodeficiency virus 1, 3B, MT4, 120 h. A general note: Cytopathic effects are the visible damage that an infection or toxin causes in cultured cells.

Series [3] has as its system Human immunodeficiency virus 1. The series is described as follows: Antiviral activity against wild-type HIV1 3B infected in human MT4 cells assessed as inhibition of virus-induced cytopathic effect after 5 days in presence of 50 % of human serum by MTT assay. It is filed as functional, organism-based. The conditions noted are these: Human immunodeficiency virus 1, 3B, MT4, 120 h.

Series [4] has as its system Human immunodeficiency virus 1. The series can be described thus: Ratio of EC50 for wild-type HIV1 3B infected in human MT4 in presence of 50% of huma serum to EC50 for wild-type HIV-1 3B infected in human MT4 in absence of human serum. In kind it is functional.
The subject of series [5] is Human immunodeficiency virus 1. The series can be described thus: Antiviral activity against wild-type HIV1 pNL4-3 infected in CMVdeltaR8.91 transfected 293T cells after 48 hrs by lentiviral vector-based luciferase reporter gene assay. The conditions noted are these: Human immunodeficiency virus 1, pNL4-3, HEK-293T. It is filed as functional, organism-based. The essentials:
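pNL4-3-based luciferase reporter lentiviral vector made by transfecting 293T cells with pCMV-ΔR8.91 (wild-type or V32I/L33F/I54M/V82I or V32I/L33F/I54M/I84V protease) plus luciferase transfer and envelope plasmids, with or without inhibitor. After 48 h, fresh 293T cells infected with vector. IC50 for suppression of luciferase transduction taken from dose-response curve.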
(In a reporter assay the amount or activity of a reporter protein is the signal.)

In series [6] the test system is Human immunodeficiency virus 1. The series can be described thus: Antiviral activity against wild-type HIV1 pNL4-3 infected in human MT4 cells assessed as inhibition of virus-induced cytopathic effect after 5 days in absence of human serum by MTT assay. It is filed as functional, organism-based. The conditions noted are these: Human immunodeficiency virus 1, pNL4-3, MT4, 120 h. A digest of the protocol: (§1)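 MT-4 cells inoculated with HIV-1 pNL4-3, then given an equal volume of compound at several concentrations in 1% DMSO solution with 10% FBS. Incubated 5 days at 37 °C in CO2, in triplicate. MTT read by optical density, percent reduction of cytopathic effect calculated, and EC50 fitted to the median-effect equation. Values averaged over n = 3; the 50% human serum condition was run alongside.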

In series [7] the test system is Human immunodeficiency virus 1. The series is described as follows: Antiviral activity against wild-type HIV1 pNL4-3 infected in human MT4 cells assessed as inhibition of virus-induced cytopathic effect after 5 days in presence of 50 % of human serum by MTT assay. In kind it is functional, organism-based. The conditions noted are these: Human immunodeficiency virus 1, pNL4-3, MT4, 120 h. The essentials: as §1

In series [8] the test system is Human immunodeficiency virus 1. The series can be described thus: Ratio of EC50 for wild-type HIV1 pNL4-3 infected in human MT4 in presence of 50% of human serum to EC50 for wild-type HIV-1 pNL4-3 infected in human MT4 in absence of human serum. In kind it is functional. The essentials:
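Serum binding effect calculated as the pNL4-3 EC50 in 50% human serum divided by the EC50 in 0% serum, using MT-4 cytopathic-effect MTT assays run for 5 days at 37 °C.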

Series [9] is described as follows: Ratio of EC50 for inhibition of protease L10F/V32I/M46I/I47V/Q58E/I84V mutant in HIV1 A17 infected in human MT4 cells to EC50 for wild-type HIV-1 pNL4-3 infected in human MT4 cells. It is filed as functional, Human immunodeficiency virus 1. A digest of the protocol: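 Ratio of EC50 values from MT-4 cytopathic-effect MTT assays (5 days, 37 °C, triplicate, median-effect fit). Numerator is LPV-resistant strain A1711, denominator is wild-type HIV-1 pNL4-3.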

Series [10] is described as follows: Cytotoxicity against human MT4 cells after 5 days by MTT assay. It is filed as cell-based. The conditions noted are these: read-out: TD50. A digest of the protocol:
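Uninfected MT-4 cells given compound at several concentrations in 1% DMSO solution with 10% FBS. Incubated 5 days at 37 °C in CO2, in triplicate. Viability read by MTT optical density, with TD50 taken as the cytotoxic measure.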
(Formazan colour is commonly taken as a measure of viable cells.)

A short description of series [11]: Ratio of EC50 for DRV-resistant protease V32I/L33F/I54M/V82I mutant in HIV1 transfected in 293T cells to EC50 for wild-type HIV-1 pNL4-3 infected in CMVdeltaR8.91 transfected 293T cells. It is filed as functional, Human immunodeficiency virus 1. The essentials: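 Ratio of IC50 values from the 293T luciferase reporter lentiviral vector assay. Numerator is vector carrying DRV-resistant protease (V32I/L33F/I54M/I84V or V32I/L33F/I54M/V82I), denominator is wild-type pNL4-3-based vector.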

The nature of series [12]: Ratio of EC50 for DRV-resistant protease V32I/L33F/I54M/I84V mutant in HIV1 transfected in 293T cells to EC50 for wild-type HIV-1 pNL4-3 infected in CMVdeltaR8.91 transfected 293T cells. It is filed as functional, Human immunodeficiency virus 1.
For series [13], the system named is Human immunodeficiency virus 1. The series can be described thus: Ratio of EC50 for wild-type HIV1 3B infected in human MT4 in presence of 50% of huma serum to EC50 for wild-type HIV-1 pNL4-3 infected in human MT4 in absence of human serum. It is filed as functional. The essentials: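 Serum binding effect: EC50 measured with 50% human serum divided by EC50 measured without serum. Each EC50 came from protection of MT-4 cells from HIV-induced cytopathic effect. Infected cells were exposed to several compound concentrations in 1% DMSO with 10% FBS for 5 days at 37 °C in triplicate, read by MTT optical density, and fitted to a median-effect equation.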

As a reminder, the inhibition is how much of the control response was suppressed. As a reminder, the EC50 is the concentration that produces a half-maximal response. In the case of `CSC[C@H](NC(=O)COc1cccc2cnccc12)C(=O)N[C@@H](Cc1ccccc1)[C@H](O)C(=O)N1CSC[C@H]1C(=O)NC(C)(C)C`, in series [1], the inhibition is 14%. Besides, the EC50 in series [2] was 176 nM; in [3], 2880 nM. For the same molecule, the “Ratio EC50” value in series [4] was 16.

In the case of `COc1cccc2cc(C(=O)N[C@H](C(=O)N[C@@H](Cc3ccccc3)[C@H](O)C(=O)N3CSC(C)(C)[C@H]3C(=O)NCc3c(C)cccc3C)[C@H]3CCOC3)oc12`, the figures for the EC50 in series [5], in series [6] and in series [7] were 1.71 nM, below 3 nM and 80 nM, respectively. Further, in series [1], the inhibition was found to be 97%. Moreover, the “Ratio EC50” value in [8] is listed as above 27; in [9], above 8; in [11] it was 0.2; in series [12], 0.7. Besides, the CC50 at 120 h in series [10] stood at 11000 nM.

As for `Cc1ccccc1CNC(=O)[C@H]1N(C(=O)[C@@H](O)[C@H](Cc2ccccc2)NC(=O)c2cccc(O)c2C)CSC1(C)C`, in [1], the inhibition stood at 48%. The EC50 turned out to be 60 nM in series [6] and 114 nM in series [3]. Besides, the “Ratio EC50” value came to 2 in series [13] and 46 in [9]. For the same molecule, in [10], the CC50 at 120 h is 23000 nM.
